Activity calls are given as the source filed them. No cut-off for these calls is given here.
Key:
Deoxycytidine kinase [1] = molecular target: T1, Deoxycytidine kinase (Homo sapiens, UniProt P27707); test: Inhibition of human deoxycytidine kinase by lysate filter binding assay
Target sequence in this assay (P27707 whole entry): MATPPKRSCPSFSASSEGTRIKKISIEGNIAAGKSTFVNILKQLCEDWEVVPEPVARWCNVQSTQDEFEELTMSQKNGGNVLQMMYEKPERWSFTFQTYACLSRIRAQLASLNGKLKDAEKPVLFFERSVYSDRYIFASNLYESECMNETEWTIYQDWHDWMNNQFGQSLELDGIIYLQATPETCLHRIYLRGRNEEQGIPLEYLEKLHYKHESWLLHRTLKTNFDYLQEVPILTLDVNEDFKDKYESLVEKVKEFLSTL

[2] = AUC ((0 to infinity)) in mouse at 10 mg/kg, po; assay type: ADME, organism-based; parameters: time infinity, dose 10 mg/kg, route oral; conditions: plasma
Method in brief: (§1)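 Mouse PK: single doses of 10 mpk po and 1 mpk iv, with blood sampled to measure compound levels. Clearance and volume came from the iv dose. AUC to infinity, Cmax and other parameters came from the po dosing data.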

[3] = Cmax in mouse at 10 mg/kg, po; assay type: ADME, organism-based; parameters: dose 10 mg/kg, route oral; conditions: in vivo; method in brief: as §1
[4] = Half life in mouse at 10 mg/kg, po; assay type: ADME, organism-based; parameters: dose 10 mg/kg, route oral; conditions: in vivo; method in brief: as §1
[5] = Tmax in mouse at 10 mg/kg, po; assay type: ADME, organism-based; parameters: dose 10 mg/kg, route oral; conditions: in vivo; method in brief: as §1
[6] = Bioavailability in mouse at 10 mg/kg, po; assay type: ADME, organism-based; conditions: in vivo; method in brief: as §1
[7] = Terminal volume of distribution in mouse at 1 mg/kg, iv; assay type: ADME, organism-based; parameters: dose 1 mg/kg, route intravenous; conditions: in vivo, read-out: Vz; method in brief: as §1
[8] = Clearance in mouse at 1 mg/kg, iv; assay type: ADME, organism-based; parameters: dose 1 mg/kg, route intravenous; conditions: in vivo; method in brief: as §1
Liver microsomes = test: Stability in human liver microsomes; assay type: ADME, Microsome
[9] = Stability in mouse liver microsomes; assay type: ADME, Microsome
Deoxycytidine kinase [10] = molecular target: Deoxycytidine kinase (Mus musculus, UniProt P43346); test: Inhibition of deoxycytidine kinase in anti CD3 and anti CD28 -stimulated mouse T cells assessed as reduction in [3H]deoxycitidine incorporation; assay type: cell-based, T-cell
Chain of Deoxycytidine kinase (Mus musculus, UniProt P43346) (P43346 whole entry): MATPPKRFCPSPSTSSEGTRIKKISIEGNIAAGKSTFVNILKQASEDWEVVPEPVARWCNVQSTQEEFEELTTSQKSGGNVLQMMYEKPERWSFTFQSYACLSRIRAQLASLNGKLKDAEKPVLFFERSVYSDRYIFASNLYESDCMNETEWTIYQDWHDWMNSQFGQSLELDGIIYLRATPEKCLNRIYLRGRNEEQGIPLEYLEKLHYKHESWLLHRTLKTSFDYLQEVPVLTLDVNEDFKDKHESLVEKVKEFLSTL

Deoxycytidine kinase [11] = molecular target: T1, Deoxycytidine kinase; test: Inhibition of deoxycytidine kinase in anti CD3 and anti CD28 -stimulated human T cells assessed as reduction in [3H]deoxycitidine incorporation; assay type: cell-based, T-cell
Target sequence in this assay (P27707 whole entry): as the sequence (P27707 whole entry) above

Deoxycytidine kinase [12] = molecular target: T1, Deoxycytidine kinase; test: Inhibition of deoxycytidine kinase in anti CD3 and anti CD28 -stimulated human T cells assessed as reduction in deoxythymidine incorporation; assay type: cell-based; conditions: T-cell
Target sequence in this assay (P27707 whole entry, looked up): as the sequence (P27707 whole entry) above

[13] = molecular target: Deoxycytidine kinase (Mus musculus) (UniProt P43346); test: Inhibition of deoxycytidine kinase in anti CD3 and anti CD28 -stimulated mouse T cells assessed as reduction in deoxythymidine incorporation; assay type: cell-based; conditions: T-cell
Chain of Deoxycytidine kinase (Mus musculus) (P43346 whole entry, looked up): as the sequence (P43346 whole entry) above

Mus musculus [14] = test: Inhibition of deoxycytidine kinase in anti CD3 -stimulated mouse assessed as reduction in [3H]deoxycytidine incorporation at 100 mg/kg, po treated 1 day before, day 0 and day 1 after anti CD3 challenge measured on day 2; assay type: functional, organism-based; parameters: dose 100 mg/kg
Method in brief: (§2)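 In vivo mouse dCK inhibition. Compound was given by oral gavage on day -1, day 0 and day 1. Anti-CD3 (0.5 µg/g body wt) was given ip on day 0, after the second dose. […] (100 µCi/animal) was given ip on day 1. Spleens were harvested on day 2 and dissociated into single-cell suspensions normalized to 30 mg/ml by spleen weight. Aliquots were filtered onto glass fibre and counted by liquid scintillation. n = 6-8 mice per group; controls were vehicle and no anti-CD3.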

Mus musculus [15] = test: Inhibition of deoxycytidine kinase in anti CD3 -stimulated po dosed mouse assessed as reduction in [3H]deoxycytidine incorporation treated 1 day before, day 0 and day 1 after anti CD3 challenge measured on day 2; assay type: functional, organism-based; method in brief: as §2

| Structure (SMILES) | IC50 (Deoxycytidine kinase [1]) [µM] | AUC(0-inf) [2] [µM·h] | Cmax [3] [µM] | half-life [4] [h] | Tmax [5] [h] | Vd [7] [L/kg] | clearance [8] [L/h/kg] | further results |
| --- | --- | --- | --- | --- | --- | --- | --- | --- |
| Nc1nc(=O)n([C@H]2CC[C@H](NS(=O)(=O)c3cccc(-c4ccccc4)c3)C2)cc1F | 0.12 | – | – | – | – | – | – | – |
| NC(=O)c1ccc(-c2cccc(S(=O)(=O)N[C@H]3CC[C@H](n4cc(F)c(N)nc4=O)C3)c2)cc1 | 0.089 | – | – | – | – | – | – | – |
| Nc1nc(=O)n([C@H]2CC[C@H](NS(=O)(=O)c3cccc(Br)c3)C2)cc1F | 1.9 | – | – | – | – | – | – | – |
| Nc1nc(=O)n([C@H]2CC[C@H](NS(=O)(=O)c3ccc(Br)cc3)C2)cc1F | 2.7 | – | – | – | – | – | – | – |
| COc1ccc(-c2cccc(S(=O)(=O)N[C@H]3CC[C@H](n4cc(F)c(N)nc4=O)C3)c2)cc1 | 0.064 | 0.6 | 0.3 | 1.2 | 0.8 | 4.4 | 3.78 | bioavailability [6]: 9% |
| COc1ccc(-c2cccc(C(=O)N[C@H]3CC[C@H](n4cc(F)c(N)nc4=O)C3)c2)cc1 | 0.03 | 3.8 | 3.4 | 1.6 | 0.3 | 1.3 | 1.08 | bioavailability [6]: 17% |
| Nc1nc(=O)n([C@H]2CC[C@H](NS(=O)(=O)c3ccccc3)C2)cc1F | 3.6 | – | – | – | – | – | – | – |
| Nc1nc(=O)n([C@H]2CC[C@H](NS(=O)(=O)c3cccc(-c4cccc(Cl)c4)c3)C2)cc1F | 0.079 | – | – | – | – | – | – | – |
| Nc1nc(=O)n([C@H]2CC[C@H](NS(=O)(=O)c3cccc(-c4ccc(Cl)cc4Cl)c3)C2)cc1F | 0.021 | – | – | – | – | – | – | – |
| Cc1cc(Cl)ccc1-c1cccc(S(=O)(=O)N[C@H]2CC[C@H](n3cc(F)c(N)nc3=O)C2)c1 | 0.021 | 2.3 | 1.5 | 1.6 | 0.3 | 3 | 1.38 | bioavailability [6]: 15% |
| Nc1nc(=O)n([C@H]2CC[C@H](NS(=O)(=O)c3cccc(-c4ccccc4Cl)c3)C2)cc1F | 0.045 | – | – | – | – | – | – | – |
| N#Cc1ccc(-c2cccc(S(=O)(=O)N[C@H]3CC[C@H](n4cc(F)c(N)nc4=O)C3)c2)cc1 | 0.049 | – | – | – | – | – | – | – |
| Cc1cc(Cl)ccc1-c1cccc(C(=O)N[C@H]2CC[C@H](n3cc(F)c(N)nc3=O)C2)c1 | 0.021 | 10.8 | 10.1 | 1.3 | 0.3 | 1.6 | 1.2 | bioavailability [6]: 58% |
| Nc1nc(=O)n([C@H]2CC[C@H](NC(=O)c3cccc(-c4ccc(Cl)cc4)c3)C2)cc1F | 0.042 | 15.8 | 16.2 | 0.8 | 0.3 | 0.2 | 0.18 | bioavailability [6]: 12% |
| Nc1nc(=O)n([C@H]2CC[C@H](NS(=O)(=O)c3cccc(-c4ccc(C(=O)O)cc4)c3)C2)cc1F | 15.3 | – | – | – | – | – | – | – |
| Nc1nc(=O)n([C@H]2CC[C@H](NC(=O)c3cccc(-c4cccc(Cl)c4)c3)C2)cc1F | 0.023 | – | – | – | – | – | – | – |
| Nc1nc(=O)n([C@H]2CC[C@H](NS(=O)(=O)c3ccc(-c4ccccc4)cc3)C2)cc1F | 0.35 | – | – | – | – | – | – | – |
| CS(=O)(=O)c1ccc(-c2cccc(S(=O)(=O)N[C@H]3CC[C@H](n4cc(F)c(N)nc4=O)C3)c2)cc1 | 0.063 | – | – | – | – | – | – | – |
| Cc1ccc(-c2cccc(S(=O)(=O)N[C@H]3CC[C@H](n4cc(F)c(N)nc4=O)C3)c2)cc1 | 0.11 | – | – | – | – | – | – | – |
| Nc1nc(=O)n([C@H]2CC[C@H](NC(=O)c3cc(-c4cc5ccccc5s4)ccn3)C2)cc1F | 0.0017 | 22 | 7.4 | 1.5 | 0.6 | 0.8 | 0.42 | bioavailability [6]: 42%; Stability (Liver microsomes): Stable; Stability [9]: Stable; EC50 (Deoxycytidine kinase [10]): 0.017 µM; EC50 (Deoxycytidine kinase [11]): 0.09 µM; Activity (Deoxycytidine kinase [12]): inactive; Activity [13]: inactive; Activity (Mus musculus [14]): Active; Activity (Mus musculus [15]): Dose-dependent effect |
| Nc1nc(=O)n([C@H]2CC[C@H](NC(=O)c3cccc(-c4ccccc4)c3)C2)cc1F | 0.26 | – | – | – | – | – | – | – |
| Nc1nc(=O)n([C@H]2CC[C@H](NS(=O)(=O)c3ccc([N+](=O)[O-])cc3)C2)cc1F | 3.2 | – | – | – | – | – | – | – |
| Nc1nc(=O)n([C@H]2CC[C@H](NS(=O)(=O)c3cccc(-c4ccc(Cl)cc4)c3)C2)cc1F | 0.051 | 5.2 | 1 | 2.1 | 2 | 16 | 8.4 | – |

Reference: ChEMBL document CHEMBL1154362, “Lead optimization and structure-based design of potent and bioavailable deoxycytidine kinase inhibitors” (Bioorg Med Chem Lett, 2009)
